The values that follow come from ChEMBL document CHEMBL5696442, “Discovery of type II inhibitors of TGFβ-activated kinase 1 (TAK1) and mitogen-activated protein kinase kinase kinase kinase 2 (MAP4K2)” (J Med Chem, 2015).

The structures appear in SMILES notation. The source made the active and inactive calls. No cut-off for these calls is given here.

Assay [1] has as its target DNA-PK/Ku70/Ku85 (Homo sapiens) (UniProt P78527+P12956+P13010). In words: Inhibition of DNAPK ATP labeling site harbouring KGGSWIQEINVAEK in human A-375 cells at 5 uM by KiNativ Profiling analysis relative to control. In kind it is cell-based. Summed up:
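Live A375 melanoma cells were treated with compound at 0.5 or 5 μM, then lysed. Lysates were labeled with a lysine-reactive ATP or ADP-biotin probe. The read-out was protection of each kinase probe-labeling site from labeling, relative to control.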

Assay [2] concerns the target Calcium/calmodulin-dependent protein kinase type II subunit gamma (Homo sapiens) (UniProt Q13555). Nature of the assay: Inhibition of CaMK2g Lys1 labeling site harbouring TSTQEYAAKIINTK in human A-375 cells at 0.05 uM by KiNativ Profiling analysis relative to control. In kind it is cell-based.
Assay [3] has as its system Tyrosine-protein kinase ABL1 (Homo sapiens), P00519 [Q252H]. Nature of the assay: Inhibition of phosphorylated ABL1 Q252H mutant (unknown origin) at 1 uM by Ambit Kinomescan binding assay relative to control; values are per cent of control.
For assay [4], the target named is Serine/threonine-protein kinase 26 (Homo sapiens) (UniProt Q9P289). In words: Inhibition of MST4 K1 labeling site in human Huh-7 cells at 1 uM by KiNativ Profiling analysis relative to control. Format: cell-based.
Serine/threonine-protein kinase 26 (Homo sapiens), sequence (Q9P289 2-416 limits assumed): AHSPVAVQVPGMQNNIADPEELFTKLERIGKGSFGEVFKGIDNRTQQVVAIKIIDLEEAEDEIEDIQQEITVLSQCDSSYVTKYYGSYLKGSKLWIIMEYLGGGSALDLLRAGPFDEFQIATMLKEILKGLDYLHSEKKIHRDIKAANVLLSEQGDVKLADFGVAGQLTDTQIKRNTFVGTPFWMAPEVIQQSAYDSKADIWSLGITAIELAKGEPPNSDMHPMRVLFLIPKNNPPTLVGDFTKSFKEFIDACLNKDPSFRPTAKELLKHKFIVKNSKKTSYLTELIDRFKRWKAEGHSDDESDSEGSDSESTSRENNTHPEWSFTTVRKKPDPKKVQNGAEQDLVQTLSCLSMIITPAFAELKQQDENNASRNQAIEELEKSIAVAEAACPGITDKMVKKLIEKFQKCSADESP
In assay [5] the target is Rho-associated protein kinase 1 (Homo sapiens) (UniProt Q13464). In words: Inhibition of ROCK1 in human Huh-7 cells at 1 uM by KiNativ Profiling analysis relative to control. In kind it is cell-based.
Rho-associated protein kinase 1 (Homo sapiens), sequence (Q13464 2-1354 limits assumed): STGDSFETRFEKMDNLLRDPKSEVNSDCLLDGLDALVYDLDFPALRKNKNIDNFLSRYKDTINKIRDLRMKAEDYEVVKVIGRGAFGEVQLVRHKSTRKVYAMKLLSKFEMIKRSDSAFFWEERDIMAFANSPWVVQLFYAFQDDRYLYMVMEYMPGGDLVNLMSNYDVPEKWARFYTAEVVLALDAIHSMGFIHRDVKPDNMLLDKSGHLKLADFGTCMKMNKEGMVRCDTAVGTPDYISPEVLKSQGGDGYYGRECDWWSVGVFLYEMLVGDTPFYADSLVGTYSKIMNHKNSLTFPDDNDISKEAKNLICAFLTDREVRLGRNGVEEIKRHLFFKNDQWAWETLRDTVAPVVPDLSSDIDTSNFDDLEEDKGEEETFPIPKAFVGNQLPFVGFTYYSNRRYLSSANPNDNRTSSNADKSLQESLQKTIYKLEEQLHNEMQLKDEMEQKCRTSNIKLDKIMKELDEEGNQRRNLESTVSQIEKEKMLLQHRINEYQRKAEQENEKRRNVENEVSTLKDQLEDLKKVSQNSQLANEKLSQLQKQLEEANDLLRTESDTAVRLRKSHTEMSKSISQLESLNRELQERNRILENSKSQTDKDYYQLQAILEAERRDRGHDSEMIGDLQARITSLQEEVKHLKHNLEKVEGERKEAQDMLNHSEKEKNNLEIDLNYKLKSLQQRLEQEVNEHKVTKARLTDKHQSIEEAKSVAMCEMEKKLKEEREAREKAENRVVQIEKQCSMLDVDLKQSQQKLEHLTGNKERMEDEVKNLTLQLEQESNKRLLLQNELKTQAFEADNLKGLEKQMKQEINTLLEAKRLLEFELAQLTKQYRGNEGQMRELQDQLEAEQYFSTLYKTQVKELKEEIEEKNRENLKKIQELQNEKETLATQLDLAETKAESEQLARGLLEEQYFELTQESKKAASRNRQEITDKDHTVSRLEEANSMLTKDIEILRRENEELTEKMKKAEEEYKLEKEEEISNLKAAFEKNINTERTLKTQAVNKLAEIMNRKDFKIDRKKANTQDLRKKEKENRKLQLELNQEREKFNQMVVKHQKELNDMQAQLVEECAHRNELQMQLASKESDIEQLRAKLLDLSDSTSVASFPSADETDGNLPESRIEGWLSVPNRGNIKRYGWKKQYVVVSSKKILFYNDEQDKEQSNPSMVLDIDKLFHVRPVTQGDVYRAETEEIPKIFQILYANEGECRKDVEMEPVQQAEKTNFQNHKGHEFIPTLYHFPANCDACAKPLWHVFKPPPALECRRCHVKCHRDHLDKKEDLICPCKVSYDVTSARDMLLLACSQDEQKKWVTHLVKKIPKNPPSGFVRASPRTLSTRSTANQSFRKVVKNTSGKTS
The target of assay [6] is T1, Dual specificity mitogen-activated protein kinase kinase 4 (Homo sapiens) (UniProt P45985).
T1 sequence (whole entry): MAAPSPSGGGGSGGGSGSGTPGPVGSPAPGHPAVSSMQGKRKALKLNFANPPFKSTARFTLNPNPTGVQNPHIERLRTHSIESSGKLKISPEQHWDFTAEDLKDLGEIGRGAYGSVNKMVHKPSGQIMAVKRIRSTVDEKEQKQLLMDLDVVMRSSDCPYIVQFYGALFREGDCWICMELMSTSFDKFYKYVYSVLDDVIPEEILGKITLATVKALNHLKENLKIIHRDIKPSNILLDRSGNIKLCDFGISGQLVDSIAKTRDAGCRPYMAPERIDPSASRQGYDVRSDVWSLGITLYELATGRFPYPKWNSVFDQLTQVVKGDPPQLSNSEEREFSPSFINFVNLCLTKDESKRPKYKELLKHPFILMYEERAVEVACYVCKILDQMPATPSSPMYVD
Nature of the assay: Inhibition of MAP2K4 K2 labeling site harbouring DIKPSNILLDR in human Huh-7 cells at 1 uM by KiNativ Profiling analysis relative to control. Format: cell-based.

The target of assay [7] is Mast/stem cell growth factor receptor Kit (Homo sapiens) (UniProt P10721). Nature of the assay: Inhibition of KIT (unknown origin) at 10 uM by Ambit Kinomescan binding assay relative to control.
Assay [8] addresses Casein kinase II subunit alpha' (Homo sapiens) (UniProt P19784). In words: Inhibition of CSNK2A2 (unknown origin) at 10 uM by Ambit Kinomescan binding assay.
The target of assay [9] is Peripheral plasma membrane protein CASK (Homo sapiens) (UniProt O14936). In words: Inhibition of CASK Lys1 labeling site in human A-375 cells at 5 uM by KiNativ Profiling analysis relative to control.
The test system of assay [10] is Receptor-type tyrosine-protein kinase FLT3 (Homo sapiens), P36888 [UNDEFINED MUTATION]. Nature of the assay: Inhibition of FLT3 ITD mutant (unknown origin) at 10 uM by Ambit Kinomescan binding assay relative to control.
Receptor-type tyrosine-protein kinase FLT3 (Homo sapiens), P36888 [UNDEFINED MUTATION], sequence (P36888 whole entry, looked up, change not shown): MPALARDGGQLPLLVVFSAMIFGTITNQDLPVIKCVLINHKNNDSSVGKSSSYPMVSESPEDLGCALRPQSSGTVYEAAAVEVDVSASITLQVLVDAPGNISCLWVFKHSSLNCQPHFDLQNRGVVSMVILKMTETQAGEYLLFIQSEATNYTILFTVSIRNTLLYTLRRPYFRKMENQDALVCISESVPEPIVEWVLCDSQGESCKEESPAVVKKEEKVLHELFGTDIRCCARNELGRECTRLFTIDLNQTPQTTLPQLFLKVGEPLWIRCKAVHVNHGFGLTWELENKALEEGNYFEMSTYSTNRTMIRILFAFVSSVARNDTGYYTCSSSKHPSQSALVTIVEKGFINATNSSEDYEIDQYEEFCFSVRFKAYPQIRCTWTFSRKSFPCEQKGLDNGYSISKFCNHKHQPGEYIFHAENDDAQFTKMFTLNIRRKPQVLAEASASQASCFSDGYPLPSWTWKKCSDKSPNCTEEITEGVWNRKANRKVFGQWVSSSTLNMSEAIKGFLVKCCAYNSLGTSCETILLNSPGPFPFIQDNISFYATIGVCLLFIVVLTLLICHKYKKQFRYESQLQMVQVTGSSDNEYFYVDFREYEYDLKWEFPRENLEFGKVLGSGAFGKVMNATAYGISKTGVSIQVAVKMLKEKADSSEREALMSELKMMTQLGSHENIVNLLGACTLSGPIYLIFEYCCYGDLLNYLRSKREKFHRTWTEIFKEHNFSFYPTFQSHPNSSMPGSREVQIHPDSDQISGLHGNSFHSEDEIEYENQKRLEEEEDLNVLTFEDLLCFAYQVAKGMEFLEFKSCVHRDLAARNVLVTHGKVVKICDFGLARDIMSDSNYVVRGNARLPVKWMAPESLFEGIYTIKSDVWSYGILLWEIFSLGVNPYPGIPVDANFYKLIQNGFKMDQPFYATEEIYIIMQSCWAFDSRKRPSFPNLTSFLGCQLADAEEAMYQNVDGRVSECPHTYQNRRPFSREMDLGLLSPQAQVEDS
The target of assay [11] is Tyrosine-protein kinase SYK (Homo sapiens) (UniProt P43405). In words: Inhibition of SYK (unknown origin) at 10 uM by Ambit Kinomescan binding assay relative to control; values are per cent of control.
For assay [12], the target named is T2, Atrial natriuretic peptide receptor 2 (Homo sapiens) (UniProt P20594).
T2 sequence (whole entry): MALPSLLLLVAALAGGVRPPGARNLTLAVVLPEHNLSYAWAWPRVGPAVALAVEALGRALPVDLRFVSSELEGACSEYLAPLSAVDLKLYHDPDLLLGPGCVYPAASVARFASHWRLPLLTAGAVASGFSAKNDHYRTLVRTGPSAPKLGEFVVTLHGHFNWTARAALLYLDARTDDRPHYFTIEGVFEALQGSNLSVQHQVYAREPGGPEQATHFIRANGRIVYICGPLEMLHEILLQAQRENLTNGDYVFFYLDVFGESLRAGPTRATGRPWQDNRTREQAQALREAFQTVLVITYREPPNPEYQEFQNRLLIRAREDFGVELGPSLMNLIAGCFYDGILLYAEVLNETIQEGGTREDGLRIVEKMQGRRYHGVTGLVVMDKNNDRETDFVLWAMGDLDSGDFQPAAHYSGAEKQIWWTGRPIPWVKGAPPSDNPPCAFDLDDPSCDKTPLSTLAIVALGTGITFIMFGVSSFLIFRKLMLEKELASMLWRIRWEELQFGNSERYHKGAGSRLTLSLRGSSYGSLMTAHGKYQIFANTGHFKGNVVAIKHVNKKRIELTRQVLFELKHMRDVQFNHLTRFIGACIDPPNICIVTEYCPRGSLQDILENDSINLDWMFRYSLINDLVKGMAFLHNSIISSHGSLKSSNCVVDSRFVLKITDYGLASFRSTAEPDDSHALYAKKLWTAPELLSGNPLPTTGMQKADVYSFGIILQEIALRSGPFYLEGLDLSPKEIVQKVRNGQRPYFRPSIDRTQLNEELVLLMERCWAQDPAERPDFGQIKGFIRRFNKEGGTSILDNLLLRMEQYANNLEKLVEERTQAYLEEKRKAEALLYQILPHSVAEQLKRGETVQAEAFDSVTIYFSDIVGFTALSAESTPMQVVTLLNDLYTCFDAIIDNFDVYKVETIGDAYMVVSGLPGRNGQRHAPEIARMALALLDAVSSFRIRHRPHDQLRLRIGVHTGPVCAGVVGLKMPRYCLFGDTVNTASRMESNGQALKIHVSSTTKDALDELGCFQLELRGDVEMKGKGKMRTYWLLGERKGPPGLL
Nature of the assay: Inhibition of ANPb Lys2 labeling site in human A-375 cells at 0.5 uM by KiNativ Profiling analysis relative to control. Format: cell-based.

For assay [13], the target named is Ribosomal protein S6 kinase alpha-3 (Homo sapiens) (UniProt P51812). In words: Inhibition of RSK2 domain1 ACT labeling site harbouring LTDFGLSKESIDHEKK in human Huh-7 cell lysate at 1 uM by KiNativ Profiling analysis relative to control. In kind it is subcellular.
Ribosomal protein S6 kinase alpha-3 (Homo sapiens), sequence (P51812 whole entry, the tested form may be a part): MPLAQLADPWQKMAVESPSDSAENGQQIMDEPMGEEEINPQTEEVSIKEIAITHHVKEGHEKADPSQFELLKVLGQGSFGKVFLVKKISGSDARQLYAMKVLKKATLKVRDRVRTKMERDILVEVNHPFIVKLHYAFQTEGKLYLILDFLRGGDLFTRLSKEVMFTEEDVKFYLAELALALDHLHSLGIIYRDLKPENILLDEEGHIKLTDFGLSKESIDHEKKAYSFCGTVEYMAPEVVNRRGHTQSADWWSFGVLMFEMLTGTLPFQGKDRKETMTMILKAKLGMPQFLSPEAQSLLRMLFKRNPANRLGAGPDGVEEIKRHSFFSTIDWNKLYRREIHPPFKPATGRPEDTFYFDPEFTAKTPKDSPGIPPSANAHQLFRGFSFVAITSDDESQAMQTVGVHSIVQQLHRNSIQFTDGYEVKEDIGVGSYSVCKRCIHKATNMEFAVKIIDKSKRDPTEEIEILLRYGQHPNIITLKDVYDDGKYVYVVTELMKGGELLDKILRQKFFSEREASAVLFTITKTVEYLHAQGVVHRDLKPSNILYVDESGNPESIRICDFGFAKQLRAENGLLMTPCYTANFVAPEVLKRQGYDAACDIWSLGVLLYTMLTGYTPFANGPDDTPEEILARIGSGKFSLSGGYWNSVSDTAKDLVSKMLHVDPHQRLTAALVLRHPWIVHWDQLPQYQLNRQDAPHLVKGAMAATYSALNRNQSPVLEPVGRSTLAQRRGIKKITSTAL
In assay [14] the target is Ribosomal protein S6 kinase alpha-1 (Homo sapiens) (UniProt Q15418). In words: Inhibition of RSK1 domain2 ACT labeling site in human Huh-7 cell lysate at 1 uM by KiNativ Profiling analysis relative to control. In kind it is subcellular.
Ribosomal protein S6 kinase alpha-1 (Homo sapiens), sequence (Q15418 whole entry, the tested form may be a part): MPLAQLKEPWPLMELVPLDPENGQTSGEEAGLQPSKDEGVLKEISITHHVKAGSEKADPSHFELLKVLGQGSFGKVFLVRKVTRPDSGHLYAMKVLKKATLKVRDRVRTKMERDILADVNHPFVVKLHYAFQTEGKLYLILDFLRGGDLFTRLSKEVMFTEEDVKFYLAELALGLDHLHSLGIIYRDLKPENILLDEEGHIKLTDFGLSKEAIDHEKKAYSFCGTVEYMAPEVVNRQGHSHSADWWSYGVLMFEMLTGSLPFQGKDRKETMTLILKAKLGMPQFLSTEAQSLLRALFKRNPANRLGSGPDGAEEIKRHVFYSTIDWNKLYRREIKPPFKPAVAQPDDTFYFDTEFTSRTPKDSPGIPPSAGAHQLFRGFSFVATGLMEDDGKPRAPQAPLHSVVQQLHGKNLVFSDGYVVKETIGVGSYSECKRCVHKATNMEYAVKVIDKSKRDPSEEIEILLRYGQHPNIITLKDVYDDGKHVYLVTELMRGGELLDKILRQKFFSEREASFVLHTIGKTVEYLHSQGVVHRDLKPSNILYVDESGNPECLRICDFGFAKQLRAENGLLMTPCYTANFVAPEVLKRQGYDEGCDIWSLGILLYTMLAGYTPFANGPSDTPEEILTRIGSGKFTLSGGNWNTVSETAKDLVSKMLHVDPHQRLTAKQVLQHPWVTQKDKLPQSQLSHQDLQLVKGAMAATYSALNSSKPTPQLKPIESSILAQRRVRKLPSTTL
For assay [15], the target named is Serine/threonine-protein kinase MARK2 (Homo sapiens) (UniProt Q7KZI7). In words: Inhibition of MARK2 Lys2 labeling site harbouring DLKAENLLLDADMNIK in human Huh-7 cells at 1 uM by KiNativ Profiling analysis relative to control. Format: cell-based.

Calcium/calmodulin-dependent protein kinase type II subunit gamma (Homo sapiens), sequence (Q13555 whole entry): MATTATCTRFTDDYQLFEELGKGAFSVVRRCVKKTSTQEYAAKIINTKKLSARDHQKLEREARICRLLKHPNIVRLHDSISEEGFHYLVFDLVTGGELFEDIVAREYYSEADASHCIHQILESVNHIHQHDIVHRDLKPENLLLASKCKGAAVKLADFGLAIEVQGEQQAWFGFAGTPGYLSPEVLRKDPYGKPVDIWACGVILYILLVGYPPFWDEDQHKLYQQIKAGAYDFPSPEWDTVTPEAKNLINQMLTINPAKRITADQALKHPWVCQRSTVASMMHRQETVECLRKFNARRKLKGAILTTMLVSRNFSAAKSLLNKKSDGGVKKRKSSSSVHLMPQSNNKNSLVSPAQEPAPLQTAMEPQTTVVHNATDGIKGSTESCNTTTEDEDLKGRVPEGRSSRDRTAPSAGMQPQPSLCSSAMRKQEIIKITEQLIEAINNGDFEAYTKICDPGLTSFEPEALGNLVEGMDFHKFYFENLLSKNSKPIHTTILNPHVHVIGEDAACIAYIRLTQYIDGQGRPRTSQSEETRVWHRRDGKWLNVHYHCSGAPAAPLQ

For orientation: inhibition means the drop in the measured response relative to a control, in per cent. For `CCN1CCN(Cc2ccc(NC(=O)c3ccc(C)c(/C=C/c4cnc5[nH]ccc5c4OC)c3)cc2C(F)(F)F)CC1`, the inhibition is -8.9% in [1] and 26.3% in [2]. In addition, in [3], the percent of control came out at 1.2%.
The term residual activity denotes the signal under treatment as a percentage of the control signal. Higher therefore signals much activity left. With `CCN1CCN(Cc2ccc(NC(=O)c3ccc(C)c(Oc4ccnc5[nH]ccc45)c3)cc2C(F)(F)F)CC1`, the inhibition was 5.3% in assay [4]; -5.5% in [5]; -9.3% in assay [6]; 0% in assay [7]; 6.6% in assay [9]; 0.7% in assay [10]. Also, the inhibition in [12] is -9.4%. Also, the inhibition entry in assay [8] was “inactive”. The molecule further returned a residual activity in assay [11] of 6.2%.
For the molecule `CNc1cc(Oc2cc(C(=O)Nc3cc(N4CCN(C)CC4)cc(C(F)(F)F)c3)ccc2C)ncn1`, the inhibition in assay [13] is -2.2%; in assay [14] it was 1.9%; in [15], 19.4%.
